According to ChEMBL document CHEMBL1130185, “Search for DNA repair inhibitors: selective binding of nucleic bases-acridine conjugates to a DNA duplex containing an abasic site” (J Med Chem, 1997):

Experiments:
[1] = Deprotonation equilibrium constant for compound was determined; type: ADME
Summary of the method: (§1)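 pKa values were determined by potentiometric titration of the acridine ligand at 5 × 10^-4 M across pH 2-12. The distribution of nonprotonated, mono-, bi- and higher protonated species was estimated graphically from the titration curves.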

[2] = Deprotonation equilibrium constant for compound was determined at pH<4; type: ADME; summary of the method: as §1

Row | pKa [1] | pKa [2] | SMILES
1 | 10 | – | COc1ccc2nc3cc(Cl)ccc3c(NCCCNCCCN)c2c1
2 | 9.8 | 4 | COc1ccc2nc3cc(Cl)ccc3c(NCCCNCCCNCCn3cnc4c(N)nc(N)nc43)c2c1
